A selection: hits, their analogues and other compounds. The true share with any hit is near 8.7%.
Cav3 T inh – Cav3.2 calcium influx blockers – cell-based, Fluo-4 calcium fluorescence, FDSS, MLSMR library, primary screen; Cav3.2-expressing cells; active compounds read low; AID 449739, 2010; B-score at 10 µM; hit rate 4% among 100,000;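 active means single-dose well whose peak fluorescence ratio is a statistical outlier from its plate by either plate-standardised score or position-corrected B-score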
tolC growth inh – growth inhibitors of E. coli tolC mutant, primary screen, strain BW25113 ΔtolC::kan, 384-well | hit rate 2.2% among 65,000 | growth inhibition, % at 10 µM (by protocol) | OD615;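 active means growth inhibition at or above a cutoff equal to the mean over every tested compound plus 3 SD, cut at about 60% in these data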;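 further: growth measured after 20 h incubation at 37 °C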
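Test system: E. coli BW25113 ΔtolC::kan bacteria; incubation: 37 °C, 20 h exposure; medium: LB broth supplemented with 50 µg/mL kanamycin; read-out basis: percent growth inhibition; signal: A615 absorbance measurement; compound: 10 µM final, single dose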
E coli WT exp – growth inhibitors of wild-type E. coli, primary screen, strain BW25113, expanded library, OD600; OD600 absorbance; growth inhibition, % at 100 µM; hit rate 0.15% among 98,000; AID 710, 2007;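 active means growth inhibition above about 50% at one test dose, limit read from the data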;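 further: growth measured after 20 h incubation at 37 °C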
PostGolgi yeast – phenotypic screen on post-Golgi transport, primary screen; post-Golgi transport phenotypic cell assay; inhibition, % at 10 µM; hit rate 0.9% among 98,000; AID 739, 2007;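 further: yeast cells grown in 1536-well plates; yeast grown about 18 h at 30C before absorbance read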
PostGolgi ctrl – growth inhibition of yeast control strain, primary screen, counter-screen for post-Golgi transport modulator project; efflux-deficient yeast background strain, growth absorbance A615, 16 h; inhibition, % at 10 µM; hit rate 5% among 98,000
Pyk2 oligo antag – antagonists of Pyk2 self-association, primary screen, Q293 cells, FERM NanoBiT luminescence, HTS. active compounds read low. hit rate 0.83% among 99,000. AID 1347419, 2020. z-score (the deposit names both 25 µM and 10 µM). Protein-tyrosine kinase 2-beta (Homo sapiens), Q14289;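 active means Z-score of -3 or lower, scaled per plate to the spread of control and sample wells; inactive means z-score above -3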;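 further: negative z-score means lost luminescence so less FERM oligomerization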
Numbers without * were called inactive; . = no result given. Unless noted, no stated cut-off is given here; in the data, active means inhibition above about 30%; inactive means the rest.

SMILES | Cav3 T inh | tolC growth inh | E coli WT exp | PostGolgi yeast | PostGolgi ctrl | Pyk2 oligo antag
CCOC(=O)C1CCN(C(=O)c2cnn3c(C)cc(C)nc23)CC1 | 0.4 | -7 | -4 | 4 | 7 | -0.03
COc1ccc(NC(=S)NCCSc2ccc(C)cc2)c(OC)c1 | -6.5* | . | . | . | . | 0.17
COc1ccc(-c2nnc(SCC(=O)c3ccc[nH]3)o2)cc1 | 0.72 | . | -18 | -6 | 0 | 1.8
O=C(CSc1nnc(CNc2ccccc2)o1)N1CCc2ccccc21 | 0.41 | 9 | -3 | 12 | 9 | 0.91
O=C(Nc1ccccc1)C1(c2ccccc2)CC1(Cl)Cl (configuration not stated) | -7.5* | . | . | . | . | -2
CC1(C(=O)c2ccccc2)C2c3c(ccc4ccccc34)OC(=O)C21C(=O)N1CCOCC1 (configuration not stated) | -3.4 | . | -4 | 6 | 46* | -0.72
CCN(CC)c1nc2ccccc2nc1C(C#N)C(=O)NCCc1ccccc1 (configuration not stated) | -3.7 | -7 | -9 | 2 | 33* | -0.09
CCC(=O)NC(Nc1ncc(C)s1)(C(=O)OC)C(F)(F)F (configuration not stated) | -0.15 | . | . | . | . | 0.62
CCOc1cccc(-c2nnc3n2N=C(c2cc(OC)ccc2OC)CS3)c1 | -4 | 22 | 3 | -1 | 58* | -0.85
C=C(C)CSc1nc2c(c(=O)[nH]c(=O)n2C)n1CCC(C)C | -3.1 | 11 | 4 | -4 | 21 | .
Cc1ccc(C(C)NC(=O)c2c(C)noc2C)cc1C (configuration not stated) | -3.8* | 7 | -4 | 4 | 12 | 0.33
Fc1ccc(Sc2nc(-c3ccccc3)nnc2C(F)(F)F)cc1 | . | . | 4 | 16 | 72* | -0.86
COc1ccc(N2C(=O)CSC2c2ccc3c(c2)OCO3)c(OC)c1 (configuration not stated) | -2.2 | 3 | 6 | 5 | 31* | -0.09
COc1ccccc1CNC(=O)c1cc2c(=O)n(C)c3ccccc3c2n1C | . | -3 | . | . | . | .
NC(=O)CSc1nnc(Cc2cccs2)n1C1CCCCC1 | 1.1 | . | 3 | -1 | 1 | 0.17
CCc1c(C)sc2nc(C(C)C)nc(SCC(=O)N3CCc4ccccc4C3)c12 | 0.27 | . | -21 | 0 | 31* | .
N#Cc1ccccc1NC(=O)c1ccc2c(Cl)c3c(nc2c1)CCCC3 | . | . | . | . | . | -0.4
CC(=O)N(c1ccc(Cl)cc1)c1c[nH]c2ccccc12 | -1.5 | 23 | 0 | 9 | 9 | -1.8
CCC(=O)N1CCN(c2ccc(Cl)cc2NC(=O)Cc2ccc(Cl)cc2)CC1 | -2.6 | . | -17 | 0 | 30 | -1.2
O=C(COc1ccc(-c2nnco2)cc1)N1CCN(S(=O)(=O)c2ccccc2)CC1 | -0.89 | -11 | 4 | 2 | -7 | 0.9
Cc1ccc(S(=O)(=O)N(CC(=O)N2CCC(C)CC2)Cc2ccccc2F)cc1 | -2.5 | . | 1 | -5 | 37* | -1.2
COc1ccc(S(=O)(=O)N2CCN(CC(=O)Nc3cc(C(F)(F)F)ccc3Cl)CC2)cc1 | 1.3 | -13 | -9 | 9 | 21 | 0.74
O=C1c2cccc3c([N+](=O)[O-])ccc(c23)C(=O)N1c1ccc(Cl)cn1 | . | . | 16 | 68* | 19 | -2.4
COCc1cc(C)nc(SCC(=O)N2CCC(C)CC2)c1C#N | 0.19 | -7 | 1 | -2 | 12 | 0.01
Cc1ccc2nc(/C(C#N)=C\c3ccc([N+](=O)[O-])o3)[nH]c2c1 | -1.1 | . | 17 | 103* | 99* | -2.5
SMILES | Cav3 T inh | tolC growth inh | E coli WT exp | PostGolgi yeast | PostGolgi ctrl | Pyk2 oligo antag
O=C(Nc1nn[nH]n1)C12CC3CC(CC(C3)C1)C2 | 0.97 | . | 0 | 0 | 5 | 1.5
CC(=O)c1c(C(C)=O)c(C)n(Cc2ccc(Cl)cc2)c1C | 0.016 | . | -2 | -2 | 6 | 0.79
c1ccc(Nc2nc(N3CCCCC3)nc(N3CCNCC3)n2)cc1 | 0.073 | -3 | 32 | 1 | 15 | 0.28
CCc1ccc(-c2nn(-c3cc(Cl)ccc3[N+](=O)[O-])c(=O)c3ccccc23)cc1 | -3.6* | . | -21 | -3 | 18 | -0.18
CC(C)CCNC(=O)CN(Cc1ccc2c(c1)OCO2)C(=O)CCC(=O)Nc1ccccn1 | -0.2 | 2 | -7 | -1 | 11 | -0.39
CCOC(=O)CSc1nnc(Cn2nnc(-c3ccccc3)n2)n1C | 0.51 | 0 | -2 | 1 | 0 | 0.68
O=[N+]([O-])c1cc(-n2cnnn2)ccc1N1CCC(Cc2ccccc2)CC1 | -0.017 | . | -18 | 1 | 74* | -0.17
Cc1ccccc1OCCNC(=O)c1ccccc1Sc1ccccc1C#N | -5.5* | . | -14 | -3 | -3 | -1.8
COc1ccc(C)cc1NC(=O)CSc1nnc(COc2ccc(C)cc2)n1Cc1ccco1 | -4 | 58 | -7 | -3 | 26 | -1
Cc1ccc(CNC(=O)c2cc3c(-c4ccc(Cl)cc4)nn(C)c3s2)o1 | -0.41 | 16 | -8 | -7 | 53* | .
O=C(COC(=O)C1(c2ccc(F)cc2)CCCC1)NC1CC1 | 1.1 | . | -2 | 2 | 20 | 0.45
N#CC1=C(N)SC(N)=C(C#N)C1CCC1CCCCC1 | -0.11 | 99* | 8 | -2 | 9 | .
c1ccc(Nc2nc(N3CCCC3)nc(N3CCCC3)n2)cc1 | -0.89 | . | -2 | 8 | 70* | -0.43
CC(C)(C)c1ccc(CN(Cc2ccccc2)C(c2ccccn2)c2nnnn2C(C)(C)C)cc1 (configuration not stated) | -3 | . | -12 | 8 | 22 | -0.64
COc1ccc(S(=O)(=O)n2nc(OC(=O)c3cccs3)cc2NC(=O)c2cccs2)cc1 | -0.051 | . | . | . | . | .
Cc1cc2c(cc1C)CSC(c1c(O)ccc3ccccc13)SC2 | -0.63 | . | -4 | 103* | 100* | -0.37
CC(C)C(=O)Nc1ccc(C(=O)c2ccccc2)cc1 | 0.96 | . | . | . | . | 0.07
COc1ccc(C[C@@H]2CN3C(=NC[C@@H]3C)N2C[C@H](C)NC(=O)c2ccc(C)c(Br)c2)cc1 | -0.27 | . | . | . | . | .
Cc1csc(Nc2ccccc2C(F)(F)F)n1 | -0.99 | . | 26 | 5 | 6 | 0.3
Cc1cc2c(cc1C)CSC(c1ccc3ccccc3c1O)SC2 | -0.46 | . | -6 | -13 | 7 | -0.58
CC(C)(C)OC(=O)N1CCC[C@H]1c1nnc(SCc2c(Cl)cccc2Cl)o1 | -6.8* | 79* | 5 | -2 | 14 | -1.3

Assay outcomes deposited in PubChem BioAssay by several laboratories.
